For data set [1], the system named is Trypanosoma cruzi. The data set is described as follows: Antitrypanosomal activity against Trypanosoma cruzi MHOM/Pe/2011/Arequipa DTU 5 trypamastigotes infected in Balb/c mouse assessed as reduction in parasitaemia reactivation at 100 mg/kg, po pretreated once daily for 5 consecutive days starting from day 75 post infection followed by cyclophosphamide-induced immunosuppression on day 100 post infection every 4 days for a maximum of 3 doses measured up to 1 week post immunosuppression by Neubauer chamber method. It counts as functional, organism-based.

Data set [2] deals with Mus musculus. The data set is described as follows: Hepatotoxicity in Balb/c mouse infected with Trypanosoma cruzi MHOM/Pe/2011/Arequipa DTU 5 trypamastigotes assessed as increase in ratio of serum AST to GOT level at […], po once daily for 5 consecutive days starting from day 75 post infection measured on day 81 post infection by biochemical analysis relative to control. The format is toxicity, organism-based. To be noted: in vivo.

Data set [3] relates to Trypanosoma cruzi. Briefly: Antitrypanosomal activity against Trypanosoma cruzi MHOM/Pe/2011/Arequipa DTU 5 epimastigotes assessed as effect on parasite glycolytic pathway by measuring increase in succinate excretion at IC25 after 72 hrs by 1H NMR method relative to control. The format is functional. The essentials:
(§1)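 Arequipa epimastigotes exposed at IC25 for 72 h alongside an untreated control. Excreted catabolites were analysed by 1H NMR, and each peak is reported as % variation versus the control. Three separate determinations.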

Data set [4] concerns Trypanosoma cruzi. Briefly: Antitrypanosomal activity against Trypanosoma cruzi MHOM/Pe/2011/Arequipa DTU 5 epimastigotes assessed as effect on parasite glycolytic pathway by measuring acetate excretion at IC25 after 72 hrs by 1H NMR method. It counts as functional, organism-based. The procedure, abridged: as §1
Data set [5] relates to Mus musculus. The data set is described as follows: Nephrotoxicity in Balb/c mouse infected with Trypanosoma cruzi MHOM/Pe/2011/Arequipa DTU 5 trypamastigotes assessed as change in uric acid level in serum at […], po once daily for 5 consecutive days starting from day 10 post infection measured on day 127 post infection by biochemical analysis relative to control. It counts as toxicity, organism-based. The settings on record: in vivo.

Data set [6] has as its system Mus musculus. The data set is described as follows: Cardiotoxicity in Balb/c mouse infected with Trypanosoma cruzi MHOM/Pe/2011/Arequipa DTU 5 trypamastigotes assessed as change in ratio of creatine kinase in muscle to brain at 100 mg/kg, po once daily for 5 consecutive days starting from day 10 post infection measured on day 16 post infection by biochemical analysis relative to control. The format is toxicity, organism-based. To be noted: in vivo.

Data set [7] concerns Mus musculus. The data set is described as follows: Nephrotoxicity in Balb/c mouse infected with Trypanosoma cruzi MHOM/Pe/2011/Arequipa DTU 5 trypamastigotes assessed as decrease in urea level in serum at […], po once daily for 5 consecutive days starting from day 10 post infection measured on day 16 post infection by biochemical analysis relative to control. The format is toxicity, organism-based. On the set-up: scale not given: the % may be the effect or the level left. To be noted: in vivo.

The subject of data set [8] is Mus musculus. The data set is described as follows: Nephrotoxicity in Balb/c mouse infected with Trypanosoma cruzi MHOM/Pe/2011/Arequipa DTU 5 trypamastigotes assessed as decrease in uric acid level in serum at […], po once daily for 5 consecutive days starting from day 75 post infection measured on day 127 post infection by biochemical analysis relative to control. The settings on record: in vivo. The format is toxicity, organism-based. Also on record: scale not given: the % may be the effect or the level left.

For data set [9], the system named is Mus musculus. Briefly: Nephrotoxicity in Balb/c mouse infected with Trypanosoma cruzi MHOM/Pe/2011/Arequipa DTU 5 trypamastigotes assessed as decrease in uric acid level in serum at […], po once daily for 5 consecutive days starting from day 10 post infection measured on day 16 post infection by biochemical analysis relative to control. The format is toxicity, organism-based. Also on record: scale not given: the % may be the effect or the level left. To be noted: in vivo.

The subject of data set [10] is Trypanosoma cruzi. Briefly: Antitrypanosomal activity against Trypanosoma cruzi MHOM/Pe/2011/Arequipa DTU 5 epimastigotes assessed as effect on parasite glycolytic pathway by measuring ethanol excretion at IC25 after 72 hrs by 1H NMR method. It counts as functional, organism-based. The procedure, abridged:
as §1

Data set [11] has as its system Mus musculus. Briefly: Nephrotoxicity in Balb/c mouse infected with Trypanosoma cruzi MHOM/Pe/2011/Arequipa DTU 5 trypamastigotes assessed as increase in urea level in serum at […], po once daily for 5 consecutive days starting from day 75 post infection measured on day 127 post infection by biochemical analysis relative to control. To be noted: in vivo. The format is toxicity, organism-based.

Data set [12] deals with Mus musculus. Briefly: Hepatotoxicity in Balb/c mouse infected with Trypanosoma cruzi MHOM/Pe/2011/Arequipa DTU 5 trypamastigotes assessed as decrease in ratio of serum AST to GOT level at […], po once daily for 5 consecutive days starting from day 10 post infection measured on day 16 post infection by biochemical analysis relative to control. The format is toxicity, organism-based. On the set-up: scale not given: the % may be the effect or the level left. To be noted: in vivo.

For data set [13], the system named is Mus musculus. The data set is described as follows: Hepatotoxicity in Balb/c mouse infected with Trypanosoma cruzi MHOM/Pe/2011/Arequipa DTU 5 trypamastigotes assessed as decrease in alkaline phosphatase level at […], po once daily for 5 consecutive days starting from day 10 post infection measured on day 16 post infection by biochemical analysis relative to control. Also on record: scale not given: the % may be the effect or the level left. It counts as toxicity, organism-based. To be noted: in vivo.

Data set [14] deals with Mus musculus. The data set is described as follows: Nephrotoxicity in Balb/c mouse infected with Trypanosoma cruzi MHOM/Pe/2011/Arequipa DTU 5 trypamastigotes assessed as increase in uric acid level in serum at […], po once daily for 5 consecutive days starting from day 10 post infection measured on day 127 post infection by biochemical analysis relative to control. The format is toxicity, organism-based. The settings on record: in vivo.

Data set [15] relates to Mus musculus. Briefly: Hepatotoxicity in Balb/c mouse infected with Trypanosoma cruzi MHOM/Pe/2011/Arequipa DTU 5 trypamastigotes assessed as change in alkaline phosphatase level at […], po once daily for 5 consecutive days starting from day 75 post infection measured on day 81 post infection by biochemical analysis relative to control. The format is toxicity, organism-based. The settings on record: in vivo. The procedure, abridged: (§2)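 Serum clinical chemistry in Arequipa-infected female BALB/c mice. Oral 20 mg·kg-1 per day for 5 days, started day 10 or day 75 pi. Samples taken at day 16 pi or day 81 pi, and on necropsy day. Markers: CK-MB and LDH (U/L), AST, ALT and alkaline phosphatase (U/L), total bilirubin. Results scored relative to infected untreated controls; uninfected reference n = 15.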

The subject of data set [16] is Mus musculus. Briefly: Nephrotoxicity in Balb/c mouse infected with Trypanosoma cruzi MHOM/Pe/2011/Arequipa DTU 5 trypamastigotes assessed as decrease in uric acid level in serum at 20 mg/kg, po once daily for 5 consecutive days starting from day 75 post infection measured on day 127 post infection by biochemical analysis relative to control. It counts as toxicity, organism-based. On the set-up: scale not given: the % may be the effect or the level left. To be noted: in vivo.

In data set [17] the test system is Mus musculus. Briefly: Cardiotoxicity in Balb/c mouse infected with Trypanosoma cruzi MHOM/Pe/2011/Arequipa DTU 5 trypamastigotes assessed as change in serum LDH level at 20 mg/kg, po once daily for 5 consecutive days starting from day 10 post infection measured on day 16 post infection by biochemical analysis relative to control. It counts as toxicity, organism-based. The settings on record: in vivo. The procedure, abridged:
as §2

Data set [18] concerns Mus musculus. Briefly: Cardiotoxicity in Balb/c mouse infected with Trypanosoma cruzi MHOM/Pe/2011/Arequipa DTU 5 trypamastigotes assessed as change in serum LDH level at 20 mg/kg, po once daily for 5 consecutive days starting from day 10 post infection measured on day 127 post infection by biochemical analysis relative to control. The format is toxicity, organism-based. To be noted: in vivo. The procedure, abridged:
as §2

Data set [19] relates to Mus musculus. The data set is described as follows: Hepatotoxicity in Balb/c mouse infected with Trypanosoma cruzi MHOM/Pe/2011/Arequipa DTU 5 trypamastigotes assessed as increase in ratio of serum AST to GOT level at 20 mg/kg, po once daily for 5 consecutive days starting from day 75 post infection measured on day 127 post infection by biochemical analysis relative to control. To be noted: in vivo. It counts as toxicity, organism-based.

Data set [20] deals with Mus musculus. The data set is described as follows: Cardiotoxicity in Balb/c mouse infected with Trypanosoma cruzi MHOM/Pe/2011/Arequipa DTU 5 trypamastigotes assessed as decrease in serum LDH level at 20 mg/kg, po once daily for 5 consecutive days starting from day 75 post infection measured on day 127 post infection by biochemical analysis relative to control. The format is toxicity, organism-based. Also on record: scale not given: the % may be the effect or the level left. The settings on record: in vivo. The procedure, abridged: as §2

For data set [21], the system named is Mus musculus. The data set is described as follows: Toxicity in Balb/c mouse assessed as reduction in body mass at 20 mg/kg, po once daily for 5 consecutive days starting from day 75 post infection relative to control. The format is organism-based. Also on record: scale not given: the % may be the effect or the level left. The settings on record: in vivo.

Activity calls are given as the source filed them. The calls are words filed in the database; no cut-off is given here.

Turning to `COc1ccc(C(=O)CCN2CCN(c3ccc([N+](=O)[O-])cc3)CC2)cc1`, the outcome in the data set with Trypanosoma cruzi [1] was Active. Also, the Activity entry in the data set on Mus musculus [2] was “<= 30%”; in the data set on Trypanosoma cruzi [3] it was greater than 20%; with Mus musculus [5], less than 10%; with Mus musculus [6], less than 10%; in the data set on Mus musculus [7], “<= 20%”; in the data set on Mus musculus [8], “<= 30%”. The Activity result with Mus musculus [9] is recorded as “<= 20%”. Moreover, the outcome in the data set on Trypanosoma cruzi [4] and in the data set with Trypanosoma cruzi [10] was inactive.
With `COc1ccc(C(=O)CCN2CCN(c3ccc(F)cc3)CC2)cc1`, the outcome in the data set with Trypanosoma cruzi [1] was Active. The Activity entry in the data set on Mus musculus [11] is “<= 10%”; in the data set on Mus musculus [12], “<= 30%”; in the data set with Mus musculus [13] it was “<= 20%”; with Mus musculus [6], less than 10%; with Mus musculus [14] it was “<= 10%”.
On to `COc1ccc(C(=O)CCN2CCN(c3ccc(Cl)cc3)CC2)cc1`, for which the Activity with Trypanosoma cruzi [3] is 200%; in the data set with Mus musculus [5], less than 10%; with Mus musculus [15], less than 10%; in the data set with Mus musculus [12], “<= 20%”; in the data set with Mus musculus [13], “<= 10%”; in the data set with Mus musculus [7], “<= 30%”. Also, the Activity result in the data set on Mus musculus [9] is “<= 30%”. Also, the outcome with Trypanosoma cruzi [4] and in the data set on Trypanosoma cruzi [10] was inactive.
`O=C(Cn1ccnc1[N+](=O)[O-])NCc1ccccc1` [BENZNIDAZOLE]: the Activity entry in the data set on Mus musculus [16] is listed as “<= 20%”; in the data set with Mus musculus [17] it was less than 10%; in the data set with Mus musculus [18], less than 10%; with Mus musculus [19], “<= 10%”; with Mus musculus [20], “<= 20%”; with Mus musculus [21], greater than 10%.

The values above are taken from ChEMBL document CHEMBL4118256, “Second Generation of Mannich Base-Type Derivatives with in Vivo Activity against Trypanosoma cruzi” (J Med Chem, 2018).
